ChEMBL document CHEMBL4007432, “Discovery and characterization of novel CYP1B1 inhibitors based on heterocyclic chalcones: Overcoming cisplatin resistance in CYP1B1-overexpressing lines” (Eur J Med Chem, 2017)
Values after ≈ are worked out from the molar mass of the structure shown.

Columns and labels:
[1] = biological target: Cytochrome P450 3A4 (Homo sapiens, UniProt P08684); test: Inhibition of human liver CYP3A4 expressed in Saccharomyces cerevisiae YY7 microsomal membranes using DBF as substrate after 10 mins by fluorescence assay; assay type: ADME, Microsomal Membrane
[2] = biological target: Cytochrome P450 2D6 (Homo sapiens, UniProt P10635); test: Inhibition of human liver CYP2D6 expressed in Saccharomyces cerevisiae YY7 microsomal membranes using EOMCC as substrate after 10 mins by fluorescence assay; assay type: ADME, Microsomal Membrane
Procedure, shortened: (§1)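 Yeast microsomes (YY7 strain carrying human reductase) held 0.5 pmol CYP with an NADP+/glucose-6-phosphate/G6PDH regenerating system in KPi. Fluorogenic substrate per isoform: 7-ER, CEC, EOMCC or DBF. Six serial 1:20 dilutions were tested, DMSO ≤0.5%. Reactions ran 10 min at 37 °C and were stopped with Tris-acetonitrile. Endpoint fluorescence (530/590 nm for resorufin) was fitted by 4-parameter sigmoid. Triplicate, ≥3 experiments.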

[3] = Solubility of the compound in pH 7.4 PBS buffer; assay type: physicochemical
[4] = biological target: T1, Cytochrome P450 1B1 (Homo sapiens, UniProt Q16678); test: Inhibition of human liver CYP1B1 expressed in Saccharomyces cerevisiae YY7 microsomal membranes at 5 to 10 uM using 7-ethoxyresorufin as substrate after 10 mins by fluorescence assay
T1 sequence (Q16678 whole entry): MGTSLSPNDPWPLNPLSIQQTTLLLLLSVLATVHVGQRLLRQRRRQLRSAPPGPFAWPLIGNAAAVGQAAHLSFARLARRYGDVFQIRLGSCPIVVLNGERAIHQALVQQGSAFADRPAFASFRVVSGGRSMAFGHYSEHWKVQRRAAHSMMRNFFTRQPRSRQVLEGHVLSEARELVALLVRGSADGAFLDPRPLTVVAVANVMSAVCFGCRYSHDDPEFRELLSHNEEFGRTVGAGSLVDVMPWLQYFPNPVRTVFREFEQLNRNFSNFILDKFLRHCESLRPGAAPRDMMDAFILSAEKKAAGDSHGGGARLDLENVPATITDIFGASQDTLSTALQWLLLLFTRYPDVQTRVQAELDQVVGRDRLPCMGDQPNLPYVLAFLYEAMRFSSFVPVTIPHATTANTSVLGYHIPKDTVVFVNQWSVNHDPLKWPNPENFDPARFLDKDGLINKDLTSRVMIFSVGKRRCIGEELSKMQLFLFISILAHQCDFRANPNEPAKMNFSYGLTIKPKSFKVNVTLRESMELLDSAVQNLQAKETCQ
Procedure, shortened: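 Single-concentration screen on CYP1B1 yeast microsomes at 5 µM (10 µM per methods), with 7-ER under the regenerating-system endpoint format: 10 min at 37 °C. Percentage inhibition versus a DMSO control; each compound tested twice.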

[5] = biological target: T2, Cytochrome P450 1A1 (Homo sapiens, UniProt P04798); test: Inhibition of human liver CYP1A1 expressed in Saccharomyces cerevisiae YY7 microsomal membranes using 7-ethoxyresorufin as substrate after 10 mins by fluorescence assay; assay type: ADME, Microsomal Membrane; procedure, shortened: as §1
T2 sequence (P04798 whole entry): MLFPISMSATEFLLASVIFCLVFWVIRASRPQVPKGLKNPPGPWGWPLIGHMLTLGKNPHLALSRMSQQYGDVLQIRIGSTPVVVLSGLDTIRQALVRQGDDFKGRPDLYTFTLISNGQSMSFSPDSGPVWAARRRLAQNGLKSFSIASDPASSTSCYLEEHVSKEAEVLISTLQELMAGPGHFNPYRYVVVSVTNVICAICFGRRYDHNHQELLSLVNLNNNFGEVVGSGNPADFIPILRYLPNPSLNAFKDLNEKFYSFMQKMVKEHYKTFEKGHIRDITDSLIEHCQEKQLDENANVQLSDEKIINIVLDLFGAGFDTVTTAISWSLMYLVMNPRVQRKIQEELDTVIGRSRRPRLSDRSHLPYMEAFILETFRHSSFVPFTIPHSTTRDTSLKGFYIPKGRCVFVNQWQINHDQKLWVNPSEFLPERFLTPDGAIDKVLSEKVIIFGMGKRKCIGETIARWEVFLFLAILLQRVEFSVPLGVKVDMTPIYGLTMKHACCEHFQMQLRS

[6] = biological target: T1, Cytochrome P450 1B1; test: Inhibition of CYP1B1 in human A2780cis cells assessed as potentiation of cisplatin-induced cytotoxicity at 2 times CYP1B1 inhibitory IC50 by MTT assay; assay type: cell-based
[7] = biological target: T3, Cytochrome P450 1A2 (Homo sapiens, UniProt P05177); test: Inhibition of human liver CYP1A2 expressed in Saccharomyces cerevisiae YY7 microsomal membranes using CEC as substrate after 10 mins by fluorescence assay; assay type: ADME, Microsomal Membrane; procedure, shortened: as §1
T3 sequence (P05177 whole entry): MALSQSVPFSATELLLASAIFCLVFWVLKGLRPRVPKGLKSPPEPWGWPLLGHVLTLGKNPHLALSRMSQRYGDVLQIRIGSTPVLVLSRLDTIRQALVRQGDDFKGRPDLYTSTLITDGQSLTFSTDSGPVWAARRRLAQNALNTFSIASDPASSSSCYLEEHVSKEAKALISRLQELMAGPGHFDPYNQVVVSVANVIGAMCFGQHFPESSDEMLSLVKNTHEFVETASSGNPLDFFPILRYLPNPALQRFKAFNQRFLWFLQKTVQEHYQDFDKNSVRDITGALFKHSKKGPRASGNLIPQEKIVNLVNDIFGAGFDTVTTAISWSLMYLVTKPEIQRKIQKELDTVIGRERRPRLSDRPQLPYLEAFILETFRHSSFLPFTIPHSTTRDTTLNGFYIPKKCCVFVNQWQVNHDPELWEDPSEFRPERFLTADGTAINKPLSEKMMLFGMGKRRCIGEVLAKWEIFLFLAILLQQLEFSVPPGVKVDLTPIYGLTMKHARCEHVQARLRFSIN

[8] = biological target: Cytochrome P450 2C9 (Homo sapiens, UniProt P11712); test: Inhibition of human liver CYP2C9 expressed in Saccharomyces cerevisiae YY7 microsomal membranes using DBF as substrate after 10 mins by fluorescence assay; assay type: ADME, Microsomal Membrane
[9] = biological target: T1, Cytochrome P450 1B1; test: Inhibition of human liver CYP1B1 expressed in Saccharomyces cerevisiae YY7 microsomal membranes using 7-ethoxyresorufin as substrate after 10 mins by fluorescence assay; procedure, shortened: as §1
[10] = biological target: T1, Cytochrome P450 1B1; test: Inhibition of human liver CYP1B1 expressed in Saccharomyces cerevisiae YY7 cells using 7-ethoxyresorufin as substrate after 10 mins by fluorescence assay; assay type: cell-based
Procedure, shortened: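 Live S. cerevisiae YY7 carrying human CYP1B1 was grown in YP-galactose. Cells were harvested 16–20 h after induction, washed in TE (pH 7.4) and diluted 1:10.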

[11] = biological target: T1, Cytochrome P450 1B1; test: Inhibition of human liver CYP1B1 expressed in HEK293 cells using CEC as substrate preincubated for 30 mins followed by substrate addition measured after 60 mins by fluorescence assay; assay type: cell-based
Procedure, shortened: (§2)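 HEK293 cells adapted to suspension were lipid-transfected with pCDM/hCYP1B1, used 24–48 h later and resuspended at 4×10^6/mL. Wells of 100–200×10^3 cells, in triplicate, were preincubated with compound (1 nM–30 µM) for 30 min at 37 °C, 8% CO2. Substrate followed: 7-ER at 5 µM or CEC. Fluorescence was read over 60 min and IC50 obtained by sigmoidal fit.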

[12] = Solubility of the compound in pH 1.2 simulated gastric fluid; assay type: physicochemical
[13] = biological target: T1, Cytochrome P450 1B1; test: Inhibition of human liver CYP1B1 expressed in HEK293 cells using 7-ethoxyresorufin as substrate preincubated for 30 mins followed by substrate addition measured after 60 mins by fluorescence assay; assay type: cell-based; procedure, shortened: as §2
[14] = Solubility of the compound in pH 6.8 simulated intestinal fluid; assay type: physicochemical
[15] = biological target: Cytochrome P450 2C19 (Homo sapiens, UniProt P33261); test: Inhibition of human liver CYP2C19 expressed in Saccharomyces cerevisiae YY7 microsomal membranes using DBF as substrate after 10 mins by fluorescence assay; assay type: ADME, Microsomal Membrane
[16] = biological target: T4, CYP1B1 (Homo sapiens, UniProt Q16678); test: Inhibition of human liver CYP1B1 expressed in Saccharomyces cerevisiae YY7 microsomal membranes at 1 uM using 7-ethoxyresorufin as substrate after 10 mins by fluorescence assay relative to control; conditions: probe 7-ethoxyresorufin
T4 sequence (Q16678 whole entry): T1 sequence (Q16678 whole entry)

Cytochrome P450 2D6, sequence (P10635 whole entry, canonical isoform): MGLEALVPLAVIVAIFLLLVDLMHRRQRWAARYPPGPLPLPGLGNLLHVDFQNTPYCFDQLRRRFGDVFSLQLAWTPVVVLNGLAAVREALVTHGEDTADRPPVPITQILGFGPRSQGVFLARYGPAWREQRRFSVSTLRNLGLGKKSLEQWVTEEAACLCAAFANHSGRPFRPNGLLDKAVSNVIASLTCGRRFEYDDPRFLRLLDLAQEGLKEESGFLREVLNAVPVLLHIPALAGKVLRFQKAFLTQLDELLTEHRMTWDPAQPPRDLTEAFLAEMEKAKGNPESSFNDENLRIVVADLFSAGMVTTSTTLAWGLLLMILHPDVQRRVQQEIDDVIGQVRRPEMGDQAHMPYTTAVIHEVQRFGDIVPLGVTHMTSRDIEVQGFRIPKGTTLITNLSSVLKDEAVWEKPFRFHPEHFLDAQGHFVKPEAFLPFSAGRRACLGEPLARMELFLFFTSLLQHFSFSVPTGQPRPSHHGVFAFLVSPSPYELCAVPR
Cytochrome P450 2C19, sequence (P33261 whole entry): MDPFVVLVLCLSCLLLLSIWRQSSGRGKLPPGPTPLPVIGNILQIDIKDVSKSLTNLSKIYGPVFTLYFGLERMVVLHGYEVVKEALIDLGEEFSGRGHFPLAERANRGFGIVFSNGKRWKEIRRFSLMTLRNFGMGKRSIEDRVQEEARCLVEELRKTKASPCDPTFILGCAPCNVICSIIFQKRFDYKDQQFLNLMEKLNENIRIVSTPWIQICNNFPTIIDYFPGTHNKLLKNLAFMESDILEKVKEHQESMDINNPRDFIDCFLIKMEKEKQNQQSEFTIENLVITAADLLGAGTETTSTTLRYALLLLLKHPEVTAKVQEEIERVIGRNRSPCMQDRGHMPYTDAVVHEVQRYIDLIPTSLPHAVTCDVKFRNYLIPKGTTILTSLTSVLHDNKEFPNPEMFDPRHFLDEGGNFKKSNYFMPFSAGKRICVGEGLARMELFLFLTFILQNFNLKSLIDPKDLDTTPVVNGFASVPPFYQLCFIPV
Cytochrome P450 2C9, sequence (P11712 whole entry): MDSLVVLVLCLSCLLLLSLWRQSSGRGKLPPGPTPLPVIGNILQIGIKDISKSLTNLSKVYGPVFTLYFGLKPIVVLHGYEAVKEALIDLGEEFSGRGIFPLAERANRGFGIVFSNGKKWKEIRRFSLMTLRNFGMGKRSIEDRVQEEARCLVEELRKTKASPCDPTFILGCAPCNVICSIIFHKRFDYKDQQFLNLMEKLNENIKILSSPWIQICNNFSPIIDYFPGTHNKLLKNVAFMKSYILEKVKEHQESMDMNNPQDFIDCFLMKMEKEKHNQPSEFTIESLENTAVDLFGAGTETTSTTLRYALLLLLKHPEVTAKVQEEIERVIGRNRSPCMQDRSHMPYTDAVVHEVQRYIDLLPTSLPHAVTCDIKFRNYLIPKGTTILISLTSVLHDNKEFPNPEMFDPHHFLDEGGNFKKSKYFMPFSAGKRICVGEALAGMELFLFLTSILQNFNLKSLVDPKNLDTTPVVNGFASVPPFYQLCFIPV
Cytochrome P450 3A4, sequence (P08684 whole entry): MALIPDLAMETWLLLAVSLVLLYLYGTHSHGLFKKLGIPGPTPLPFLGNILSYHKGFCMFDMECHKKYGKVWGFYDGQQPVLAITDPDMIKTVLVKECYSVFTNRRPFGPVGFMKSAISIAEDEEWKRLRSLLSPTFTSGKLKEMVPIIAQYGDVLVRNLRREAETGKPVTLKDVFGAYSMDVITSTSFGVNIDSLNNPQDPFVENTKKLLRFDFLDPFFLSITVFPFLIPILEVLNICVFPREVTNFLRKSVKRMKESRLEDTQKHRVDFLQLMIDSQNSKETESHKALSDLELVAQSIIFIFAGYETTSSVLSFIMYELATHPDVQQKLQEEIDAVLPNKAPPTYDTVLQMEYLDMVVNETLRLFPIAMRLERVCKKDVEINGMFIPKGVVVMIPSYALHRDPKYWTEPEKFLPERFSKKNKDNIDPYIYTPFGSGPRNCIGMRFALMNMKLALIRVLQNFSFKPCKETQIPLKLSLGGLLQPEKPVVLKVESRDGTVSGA

Row | SMILES | IC50 [1] [nM] | IC50 [2] [nM] | solubility [3] [µg/mL] | inhibition (INH) [4] | IC50 [5] [nM] | inhibition (INH) [6] | IC50 [7] [nM] | IC50 [8] [nM] | IC50 [9] [nM] | IC50 [10] [nM] | IC50 [11] [nM] | solubility [12] [µg/mL] | IC50 [13] [nM] | solubility [14] [µg/mL] | IC50 [15] [nM] | inhibition at 10 min, 1 µM [16] [%]
1 | O=C(/C=C/c1ccc2ccccc2c1)c1cccnc1 | 18000 | 10000 | 14.5 (≈ 56 µM) | Active | 742 | Not Active | 1200 | > 20000 | 10 | 64 | 4 | 68.6 (≈ 264 µM) | 53 | 0.45 (≈ 1.74 µM) | > 20000 | 
2 | COc1ccc2cc(C(=O)/C=C/c3cccnc3)ccc2c1 |  | 5000 | 20.1 (≈ 69.4 µM) | Active | 795 | Not Active | 1200 | > 20000 | 9 | 65 | 4 | 538 (≈ 1860 µM) | 8 | 0.27 (≈ 0.933 µM) | > 20000 | 
3 | O=c1cc(-c2ccccc2)oc2c1ccc1ccccc12 [ALPHA-NAPHTHOFLAVONE] |  |  | 6.85 (≈ 25.2 µM) | Active |  |  |  |  |  |  |  | 6.45 (≈ 23.7 µM) |  | 0.58 (≈ 2.13 µM) |  | > 80
